# Kir21 block: Kir2.1 (mouse) channel inhibition; 310,000 compounds, 0.85% hits; AID 1672; HEK293-Kir2.1, FluxOR thallium flux fluorescence; hits give low values; B-score at 10 µM; P35561;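 active = fluorescence ratio B-score at or below minus 3 SD of library scores, with starting-brightness B-score within 2 SD, cut at about -4.2 in these data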;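 also: channel flux triggered by added potassium and thallium sulfate stimulus; B-score of peak minus minimum fluorescence over baseline after thallium stimulus; more negative B-score means stronger Kir2.1 block with less thallium influx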
# KCNK3 inh: human KCNK3 channel inhibition, primary screen | O14649 | CHO-KCNK3 thallium flux, FluxOR fluorescence; hits give low values | B-score at 10 µM | 340,000 compounds, 0.84% hits | AID 602410;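 active = B-score under library mean minus 4 SD, starting fluorescence ratio at most library mean plus 5 SD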;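 also: more negative B-score means stronger inhibition of thallium flux through KCNK3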
# Target sequence (O14649 whole entry, looked up): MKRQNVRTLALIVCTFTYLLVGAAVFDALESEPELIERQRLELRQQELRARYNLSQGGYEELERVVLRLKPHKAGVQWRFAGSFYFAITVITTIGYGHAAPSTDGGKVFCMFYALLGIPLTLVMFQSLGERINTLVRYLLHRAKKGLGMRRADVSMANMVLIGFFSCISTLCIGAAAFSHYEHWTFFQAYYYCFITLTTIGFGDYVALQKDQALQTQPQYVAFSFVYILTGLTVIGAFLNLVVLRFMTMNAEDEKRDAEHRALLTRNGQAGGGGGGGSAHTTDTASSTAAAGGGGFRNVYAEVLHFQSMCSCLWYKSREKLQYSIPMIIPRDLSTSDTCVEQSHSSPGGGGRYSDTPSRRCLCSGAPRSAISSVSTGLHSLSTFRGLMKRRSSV
# KCNK9 inh: human KCNK9 channel inhibition | Q9NPC2 | HEK293 KCNK9, FluxOR thallium flux fluorescence; hits give low values | B-score at 10 µM | 310,000 compounds, 1.2% hits;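 active = ratio B-score over 3 SD below the library mean, with starting fluorescence within 5 SD of its mean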;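 also: negative B-score means less thallium flux so channel inhibition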
# KCNQ1 pot: human KCNQ1 channel potentiation or activation. 310,000 compounds, 0.35% hits. AID 2648. B-score at 10 µM. P51787. CHO-K1 KCNQ1, thallium flux FluxOR fluorescence; hits give high values;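 active = fluorescence ratio B-score, a plate-corrected score, at least three library SD, with initial intensity B-score within 5 SD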
#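 Medium – assay buffer, equal DMSO in all wells · Material – CHO-K1 cell line with stable KCNQ1 potassium channel expression · Signal – kinetic FluxOR thallium fluorescence, 10-s 1-Hz baseline, 110-s post-stimulus read · Compound – single concentration per compound, DMSO matched to controls · Schedule – 37 °C overnight plating, 90-min dark dye load, 20-min compound pretreatment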
# KCNQ1 inh: human KCNQ1 channel inhibition | P51787 | CHO-K1 KCNQ1, FluxOR thallium flux fluorescence; hits give high values | B-score at 10 µM | 310,000 compounds, 1.3% hits | AID 2642;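 active = compounds whose thallium flux B-score, printed positive for inhibition, exceeds three library SD while starting fluorescence stays within three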;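 also: channel opened by potassium depolarization with thallium stimulus after 20 min compound exposure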
# hERG protect: hERG (human) protection from proarrhythmic block. CHO-hERG, FluxOR thallium flux, dofetilide IC70 present. activation (rescue from dofetilide block), less the hit threshold, % at 10 µM. 310,000 compounds, 0.51% hits;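 active = activation above the mean of controls blocked by dofetilide plus 5 SD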;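 also: thallium influx through hERG after potassium depolarization seen as dye fluorescence rise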
# The depositor's hits bear a star; i = inactive; x = not tested or not shown. Rows were chosen to be rich in hits. Some 3.7% of all compounds tested hit in one or more screens of this group.
SMILES,Kir21 block,KCNK3 inh,KCNK9 inh,KCNQ1 pot,KCNQ1 inh,hERG protect
CSc1ccc(C2NN=C(c3ccccc3)S2)cc1 (centres undefined),-0.19,i,i,i,i,15*
O=C(Nc1ccccc1)O[C@@H]1C[C@H]2CCCC(=O)N3CC[C@@H](C1)[C@@H]23,x,i,x,x,x,x
CCOC(=O)C(CC(=O)c1ccccc1)CC(=O)c1ccccc1,0.07,i,i,i,i,-5
CC(C)(C)OC(=O)N1CCC[C@H]1C(=O)NCc1ccc(Cl)cc1Cl,0.33,i,i,i,i,-12
O=C(NC(=S)NCc1ccc(-c2nc3ccccc3s2)cc1)c1ccco1,0.18,i,i,i,i,5.5*
Cc1cc(Cl)cc(C)c1OCCOCCNCc1ccccc1,-12*,i,i,i,i,-14
CC(=C/c1ccccc1)/C=N/NC(=O)c1nnn(-c2nonc2N)c1CN1CCC(C)CC1,-1.8,i,i,i,i,-10
COC1=C/C(=C/c2c(O)c(C#N)c3ccccn23)C=CC1=O,-0.01,i,i,i,i,-8
Cc1ccc(CSCC(=O)N(C)CC(=O)Nc2ccccc2C(F)(F)F)cc1,-1.1,i,i,i,i,-18
O=[N+]([O-])/C=C/c1cn(Cc2ccc(Cl)cc2)c2ccccc12,-5.7*,i,i,i,i,-12
O=C(N[C@@H](CCC/[N+]([O-])=C/c1ccccc1)C(=O)O)OCc1ccccc1,x,i,x,x,x,x
Cc1ccnc(NC(=O)c2cccc3ccccc23)c1,0.59,i,i,i,i,-12
COc1ccc(C2=NN(c3ccccc3)C(=O)/C2=C\c2ccc(O)c(OC)c2)cc1,0.63,i,i,i,11*,-4
CC[C@H](C)C(N)c1cn(C(CCCN=C(N)N)C(=O)N2CCNCC2)nn1 (some centres undefined),x,i,x,x,x,x
Cc1ccc(C)c(N2CCN(CCCNC(=O)Cn3cccc3C(=O)c3ccccc3C)CC2)c1,-7.4*,i,i,i,i,-27
COc1ccc(-c2[nH]ncc2CN(CCO)CC23CC4CC(CC(C4)C2)C3)c(OC)c1,-5.6*,i,i,i,i,-16
CCCCn1c(-c2csc(C(C)C)c2)n[nH]c1=S,-1.9,i,i,i,i,5.0*
CN(C)CCNC(=O)c1ccc2c(c1)N(Cc1ccc(F)cc1)CCS2,-2.6,i,i,i,i,-7
CCNC(=S)N(CCc1c(C)[nH]c2ccc(Cl)cc12)Cc1ccco1,-3.3,i,i,i,i,-37
Cc1ccccc1-c1cc(C(=O)Nc2sc(C(=O)OC(C)C)c(C)c2C#N)c2ccccc2n1,-1.2,i,i,i,10*,-7
O=C(CCN1C(=O)/C(=C\C=C\c2ccccc2)SC1=S)Nc1cccc(C(=O)O)c1,-0.26,i,i,i,i,45*
CC(=O)Nc1ccc(S(=O)(=O)N2CCC(C(=O)O)CC2)cc1,0.73,i,i,10*,i,0
N#Cc1ccc(-c2nnnn2-c2ccc3c(c2)OCO3)cc1,-0.73,i,i,i,i,4.8*
Cc1ccc(S(=O)(=O)NCCSCc2ccccc2)cc1,-5.7*,i,i,i,i,-10
Cc1ccc2c(c1)c1c(n2CC(O)CNC2CCCCC2)CCCC1 (centres undefined),-7.9*,i,i,i,i,-17
SMILES,Kir21 block,KCNK3 inh,KCNK9 inh,KCNQ1 pot,KCNQ1 inh,hERG protect
O=c1[nH]c2ccccc2[n+]([O-])c1-c1ccccc1,1.4,i,i,i,i,-9
CCOC(=O)c1c(NC(=O)CN2CCN(S(=O)(=O)c3cc(Cl)ccc3Cl)CC2)sc(C(=O)N(C)C)c1C,x,i,x,x,x,x
COc1ccc2nc(NC(=S)NC(=O)c3ccco3)sc2c1,-0.16,i,i,25*,i,31*
CCn1c(SC(C)C(=O)O)nc2sc3c(c2c1=O)CCC3 (centres undefined),1.2,i,i,14*,i,15*
CCCCCCCNC(=O)c1ccc(N2CCC3(CC2)OCCO3)c([N+](=O)[O-])c1,0.67,i,-6.8*,i,i,-1
N#Cc1c(NC(=O)CSc2n[nH]c(Cc3ccccc3)n2)oc(-c2ccccc2)c1-c1ccccc1,0.42,i,i,i,9*,-7
CCOC(=O)C1=C(C)OC(N)=C(C#N)C1c1c(C)nn(-c2ccc(C)cc2)c1Cl (centres undefined),-1.5,x,-9.8*,i,i,-20
Cn1cc(C(C[N+](=O)[O-])c2ccccc2)c2ccccc21 (centres undefined),0.13,i,i,i,i,-14
O=C(c1cc(COc2ccc3ncccc3c2)on1)N1CCC(O)CC1,0.29,i,i,i,i,-10
Cc1cc(C(=O)COC(=O)c2ccccc2O)c(C)n1Cc1cccs1,-0.61,i,i,i,i,-11
CCOC(=O)/C(C#N)=C/c1c(N2CCN(c3cccc(Cl)c3)CC2)nc2c(C)cccn2c1=O,0.81,i,i,i,6*,-11
O=C(CN1CCN(c2ccc(F)cc2)CC1)Nc1nccs1,-0.05,i,i,i,i,-2
CCOC(=O)c1c(NC(=O)C(=O)N/N=C/c2ccc(OCC)cc2)sc2c1CCCCC2,-0.85,i,i,i,i,-10
Cn1c(=N)n(CC(O)c2cccc3ccccc23)c2ccccc21 (centres undefined),-4.4*,i,i,i,i,-10
CC(=O)Nc1ccc(C=NNc2ccc([N+](=O)[O-])cc2S(=O)(=O)Nc2ccccc2C(=O)O)cc1,x,i,x,x,x,x
COc1cc(CNCCNC(=O)c2nonc2N)ccc1OCc1ccc(Cl)cc1,-6.7*,i,i,i,i,-23
CC(C(=O)Nc1ccccc1Oc1ccccc1)c1ccccc1 (centres undefined),-5*,i,i,i,i,3
N#Cc1ccc(NC(=O)CN2C(=O)NC3(CCCC3)C2=O)cc1,0,i,i,i,i,-4
CNC(=O)COc1coc(CN2CCN(c3ccccc3OC)CC2)cc1=O,-0.71,i,i,i,i,0
COC(=O)CN(c1nc(C)cc(OC)n1)S(=O)(=O)c1ccccc1,-3.2,i,i,i,i,-3
Cc1ccc(S(=O)(=O)NCC(=O)N(CC2CCCO2)C(C(=O)NC2CCCCC2)C(C)C)cc1 (centres undefined),1.5,i,i,i,i,-5
COC(=O)c1c(NC(=S)Nc2ccc(F)cc2[N+](=O)[O-])sc2c1CCCCC2,-0.23,i,i,10*,i,6.4*
CN1CCN(C2=Cc3ccccc3Sc3cc(F)ccc32)CC1,-8.4*,i,i,i,i,-23
COc1cc(C2NC(=O)NC(C)=C2C(=O)OCC2CCCCC2)ccc1O (centres undefined),1.7,i,i,i,i,7.1*
CCN(C(=O)c1cc2c(=O)[nH]c3ccc(C)cc3c2s1)c1ccccc1C,-0.02,i,i,i,i,-16

# Screening results deposited in PubChem by Johns Hopkins Ion Channel Center.
